# This is a sample that favours compounds with a hit; in the whole collection about 1.7% have one here.
# Scp1 inh: blocks human Scp-1 phosphatase activity | Q9GZU7 | Recombinant Scp1, phosphopeptide, malachite green phosphate absorbance | inhibition, % at 20 µM | 340,000 tested, 0.88% active;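 active = inhibition above about 50% at 20 µM, limit read from the data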;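 also: plate controls were DMSO wells with enzyme for no effect and wells lacking enzyme for full effect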
# Target sequence (Q9GZU7 76-261 limits assumed): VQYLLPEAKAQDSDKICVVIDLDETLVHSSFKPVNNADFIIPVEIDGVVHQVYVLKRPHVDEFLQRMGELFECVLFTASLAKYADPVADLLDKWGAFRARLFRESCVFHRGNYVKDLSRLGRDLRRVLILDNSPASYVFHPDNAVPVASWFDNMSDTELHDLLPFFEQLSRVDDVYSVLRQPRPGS
#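 System: SCP-1 catalytic domain; Reagent: Phospho 17-mer peptide substrate; Doses: one concentration, 20 µM, with 1.0% DMSO; Incubation: 45 min room-temperature reaction, 5 min colour, 30 min stabiliser; Signal: Phosphate-binding colour reagent, absorbance read at 630 nm.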
# LMPTP inh: blocks human LMPTP phosphatase | P24666 | recombinant LMPTP-A, OMFP fluorogenic substrate, fluorescence intensity | inhibition, % at 20 µM | 360,000 tested, 0.22% active;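 active = compounds that cut the enzyme signal by at least half of the control window in the single-dose screen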;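 also: plate controls were DMSO wells with enzyme plus substrate for no effect and substrate without enzyme for full effect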
# Target sequence (P24666 whole entry, looked up): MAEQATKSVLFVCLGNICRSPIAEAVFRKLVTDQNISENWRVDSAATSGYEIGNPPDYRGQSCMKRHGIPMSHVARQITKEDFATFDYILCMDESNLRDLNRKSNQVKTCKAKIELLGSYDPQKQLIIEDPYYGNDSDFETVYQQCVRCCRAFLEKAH
#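 Material: LMPTP-A; amount: 0.625 nM enzyme; doses: single 20 µM dose; times: reaction 50 min, room temperature, dark; technique: fluorescence intensity of OMFP turnover product; benchmarks: no-enzyme and uninhibited controls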
# STEP block: inhibitors of human striatal-enriched phosphatase STEP | P54829 | recombinant STEP, OMFP fluorogenic substrate, fluorescence | inhibition, % at 20 µM | 360,000 tested, 0.25% active;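 active = inhibition at 20 µM, scaled per plate between control wells, above about 37%, limit read from the data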;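 also: 0% = DMSO with enzyme and substrate and 100% = substrate only without enzyme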
#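 material = STEP tyrosine phosphatase | reagent = fluorogenic phosphatase substrate OMFP at 25 µM final | doses = single compound dose of 20 µM, 1% DMSO final | schedule = 20 min reaction, room temperature, in the dark | measured by = fluorescence, 480/540 nm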
# SUMO1 PPI mod: SUMO1-SIM interaction modulation; P63165; SUMO1 binding to a labelled peptide, TR-FRET, 1 h; inhibition, % at 20 µM; 360,000 tested, 0.33% active; in the data active = inhibition above about 37%
# Target sequence (P63165 whole entry, looked up): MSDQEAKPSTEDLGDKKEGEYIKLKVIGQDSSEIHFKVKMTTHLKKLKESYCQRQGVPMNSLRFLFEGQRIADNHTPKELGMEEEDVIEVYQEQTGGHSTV
# Pemphigus Ab inh: human desmoglein-3 autoantibody binding inhibition. 310,000 tested, 0.48% active. DSG3-coupled beads, scFv-anti-DSG3-GFP binding, flow cytometry; hits give low values. AID 588358. binding (percent of control), % at 10 µM. P32926;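 active = binding more than 3 SD below its plate's average and above zero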;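 also: hits lower antibody fragment binding to DSG3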
# * = called active by the depositor; / = not tested or not shown; ! = a repeat was not active.
SMILES,Scp1 inh,LMPTP inh,STEP block,SUMO1 PPI mod,Pemphigus Ab inh
CCOC(=O)N/N=C/c1cn(Cc2ccc(Cl)cc2)c2ccccc12,-3,-1,1,-1,-28*
O=S(=O)(O)c1cc(O)c2c(O)c(N=Nc3cc(Cl)ccc3O)c(S(=O)(=O)O)cc2c1,83*,102*,101*,84*,87
COc1cc(CNc2ccc(CNc3ncn[nH]3)cc2)cc(Cl)c1OCc1ccccc1,1,3,-1,4,82*
O=C(/C=C/c1ccc(Br)o1)OCc1nc2ccsc2c(=O)[nH]1,86*,76*,89*,120*,50*
CCCCCCCN1C(Nc2ccccc2)=NC[C@@H]1C,0,-1,-3,-2,98
O=C(c1ccccc1)c1c2c(cc3sc4ccccc4[n+]13)-c1cccc3cccc-2c13,-4,69*,3,-18,135
Cc1ccc(S(=O)(=O)NC23CC4CC(CC(C4)C2)C3)cc1,-10,1,-3,-1,103
CC1=C(C(=O)OC(C)C)C(c2ccc(Cl)cc2)n2c(sc(=Cc3ccc(OCC(=O)O)cc3)c2=O)=N1 (stereo not given),/,88*,87*,106*,/
Cc1cccc2nc(-c3ccccc3)nc(N[C@@H](CO)c3ccccc3)c12,-11,54*,2,-3,118
O=C(NCCCCNC(=O)c1ccc(Br)cc1)c1ccc(Br)cc1,-5,-1,-2,2,112
CC(=O)N/N=C(\C)CC(=O)NC(C)(C)C,1,-2,-3,-2,106
CC(CC(=O)OCC(=O)NC1CCS(=O)(=O)C1)c1ccccc1 (stereo not given),27,0,-2,0,98
COc1ccc(-c2csc(N3CCN(c4cc(C)nc5ccccc45)CC3)n2)cc1OC,3,84*,3,-13,/
CCn1cc(C(=O)O)c(=O)c2cc(F)c(N3CCN(C(=S)NC(=O)c4c(OC)cccc4OC)CC3)cc21,-5,65*,5,6,/
Cc1cccc(NC(=O)C2(c3cccs3)CCOCC2)n1,-4,0,-1,0,95
CN(C)CCNc1ccc2ncn3c4ccc(O)cc4c(=O)c1c23,-13,63*,-6,-59,/
O=C(N/N=C/c1ccc(OC(=O)c2ccccc2)cc1)c1cccnc1,19,-1,6,-5,/
COc1ccc(CCNC(=O)c2ccccc2)cc1,-4,0,-3,5,65*
CCOC(=O)C1(CCOc2ccccc2)CCN(CC(O)CO)CC1 (stereo not given),-5,0,1,0,90*
O=c1cc(-c2ccc(O)cc2)oc2c(O)c(O)c(O)c(O)c12,69*,41,2,-3,58*
CCCCn1nc(C(=O)NCc2ccccc2CN2CCCC2)c2ccccc2c1=O,-5,1,0,-1,103
Cc1cccc(N=C2NC(=O)/C(=C/C=C/c3ccco3)S2)c1C,66*,27,4,40*,98
CC(Sc1nnc(Cc2ccc3c(c2)OCO3)o1)C(N)=O (stereo not given),-2,3,-1,1,100
CCOc1ccc(N(CC(=O)NCCSCc2ccco2)S(=O)(=O)c2ccc(F)cc2)cc1,-10,0,-2,4,98
COc1ccc(S(=O)(=O)N(Cc2ccco2)Cc2cc3ccccc3[nH]c2=O)cc1,5,2,1,-2,104
SMILES,Scp1 inh,LMPTP inh,STEP block,SUMO1 PPI mod,Pemphigus Ab inh
COc1ccc(C(=O)Nc2ccc(NC(=O)c3cccs3)cn2)cc1,-1,1,1,46*,/
Nc1c(C(=O)NCc2ccc3c(c2)OCO3)c2nc3ccccc3nc2n1CCCN1CCOCC1,-4,-2,15,47*,116
COc1ccc(NC(=O)c2c[nH]c(=O)n(-c3ccc(C)c(C)c3)c2=O)c(OC)c1,-10,-4,-7,43*,98
COc1ccc(C(CC(=O)c2ccc3c(c2)OCO3)C(=O)O)cc1OC (stereo not given),/,-1,0,-1,101
O=[N+]([O-])c1ccccc1S(=O)(=O)N1CCN(Cc2ccc3c(c2)OCO3)CC1,-1,-1,-1,-5,37*
CCOc1ccc(NC2=CC(=O)C(=O)c3ccccc32)cc1,57*,5,20,-19,91
CCN(CC)CCNC(=O)C1(c2ccccc2)CCCCC1,-7,14,-2,47*,119
O=C(NCc1ccccc1)c1ccc2nc(-c3ccco3)c(-c3ccco3)nc2c1,84*,75*,9,41*,84
COc1ccc2nc(-c3ccco3)c(-c3ccco3)nc2c1,77*,54*,11,44*,91
CCCCCN(C(=O)CCC(=O)OCC(=O)c1ccc(C(C)CC)cc1)c1c(N)n(CCCC)c(=O)[nH]c1=O (stereo not given),8,0,-1,-3,104
O=C(Nc1nc2ccc(F)cc2s1)C1CCN(S(=O)(=O)c2cc([N+](=O)[O-])ccc2Cl)CC1,55*,3,2,1,90
COc1ccc(OC)c(NC(=O)CSc2ccc3nnc(-c4cccnc4)n3n2)c1,-6,-1,-3,0,113
CC(C)c1ccc(-c2c(NCCc3ccccc3)c(=O)c2=O)cc1,34,4,14,-2,85
FC(F)(F)c1cnc(C(c2ccccn2)c2ncn[nH]2)c(Cl)c1 (stereo not given),-5,-1,1,-2,101
O=C1C(=Cc2ccco2)CCC1=Cc1ccco1,80*,64*,97*,121*,130
Cc1ccc(S(=O)(=O)N2[C@@H](c3ccc(Br)cc3)C(C(=O)O)=CC[C@H]2c2ccc3c(c2)OCO3)cc1,-14,0,3,10,98
CCCCC(=O)Nc1ccc(NC(=O)C2CC2)nc1,-4,-1,-2,57*,73
COc1ccccc1-c1nnc(SCC(=O)N2CCC(C)CC2)o1,-14,-1,-1,-1,/
CCOC(=O)/C=C1\SCC(=O)N1CC(=O)NC(C)c1ccc(F)cc1 (stereo not given),1,-2,1,3,121
O=c1[nH]c(=S)[nH]c2nc(-c3cccs3)cc(C(F)(F)F)c12,-9,-2,0,-10,71*
CC(C)C(=O)N1CCN(c2ccc([N+](=O)[O-])c(NC(C)c3ccccc3)c2)CC1 (stereo not given),-9,2,2,-20,107
O=c1cc[nH]c2ccc([N+](=O)[O-])cc12,-6,2,2,-29,103
COc1ccc2cc(C(=O)N/N=C/c3sc4ccccc4c3O)ccc2c1,85*,51*,18,-25,109
Cc1ccc(S(=O)(=O)NCC(=O)NCC(=O)OCC(=O)NC(=O)NC(C)(C)C)cc1C,15,0,-2,1,106
Cn1c(CNC(=O)c2ccco2)nnc1SCC(=O)c1ccc(Br)cc1,3,0,-3,-2,119
CN(C(=O)c1ccccc1C(=O)OCC(=O)Nc1ccccc1)c1ccccc1,-1,-1,-2,1,84
COc1cc([N+](=O)[O-])ccc1-c1ccc(/C=N\n2cnnc2)o1,12,22,31,-4,127
COc1ccc2[nH]c3c(c2c1)CCN1C(=O)C(CC(=O)NCc2cccc(C(F)(F)F)c2)C[C@H](C(=O)N2CCCCC2)[C@@]31C (stereo not given in full),-4,2,0,11,79*
CCc1nc(N)nc(N)c1-c1ccc(N(C)Cc2ccccc2)c([N+](=O)[O-])c1,0,79*,0,-19,88
